High-throughput results from PubChem.
In the library only some 4.9% were active in any assay of this set; here they are far more common.
STAT3 inh: reduces IL-6 driven STAT3 reporter signal. U3A cells, IL-6 STAT3-luciferase reporter, luminescence; host cell line lacks STAT1. inhibition, % at 5.5 µM. AID 862. 0.89% of 190,000 active;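 active = inhibition above the mean inhibition across all screened compounds plus 3 SD, cut at about 44% in these data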;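 note: 0% = DMSO only wells and 100% = 100 µM nifuroxazide control wells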
STAT1 blocker: inhibitors of IFN-gamma induced STAT1 signaling; NIH 3T3 STAT1-luciferase reporter, luminescence; inhibition, % at 5.5 µM; 0.35% of 200,000 active;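 active = inhibition above a set limit, the mean inhibition across all tested compounds plus 3 SD, cut at about 34% in these data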;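 note: 0% = IFN-gamma with DMSO and 100% = IFN-gamma with 300 µM nifuroxazide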
APP 5'UTR act: activates APP 5'UTR luciferase reporter; 1% of 190,000 active; SH-SY5Y APP 5'UTR luciferase reporter, luminescence; zero percent = DMSO vehicle wells; activation, % at 2 µM;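 active = activation above a set limit, based on mean plus 3 SD of controls, cut at about 140% in these data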
STAT3 activator: STAT3 signaling activation; U3A cells, IL-6 STAT3-luciferase reporter, luminescence; 100% = signal with IL-6 EC80 alone; activation (% of control), % at 5.6 µM; 0.91% of 190,000 active; AID 871;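 active = activation above the screen-wide mean of compound activation plus 3 SD, cut at about 130% in these data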;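 note: 0% = background luminescence of wells with medium and substrate only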
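Material: STAT1-lacking human U3A cells, STAT3 luciferase reporter | Benchmarks: IL-6-only wells as 100% reference | Probe or stimulus: IL-6 (33 ng/mL) | Timing: Compound 1 h, then IL-6 6 h at 37 °C | Detection: Luminescence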
STAT1 activator: activators of IFN-gamma induced STAT1 signaling; activation (% of control), % at 5.5 µM; NIH 3T3 STAT1-luciferase reporter, luminescence; 100% = IFN-gamma alone, no compound; 2.6% of 200,000 active;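 active = activation above the screen-wide mean activation plus 3 SD, cut at about 130% in these data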;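 note: raw ratio to IFN-gamma control signal so 100% means no change and 0% no light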
NF-kB neuron act: raises NF-kB expression in human neuronal cells; 1.6% of 190,000 active; fold change at 12.5 µM; NF-kB reporter expression; hits give high values; in the data active = fold change above about 3.3
Active calls of the source: *; x = no result shown.

SMILES	STAT3 inh	STAT1 blocker	APP 5'UTR act	STAT3 activator	STAT1 activator	NF-kB neuron act
CCOc1ccccc1C(=O)NC(C(=O)Nc1cccc(S(N)(=O)=O)c1)C(C)C (configuration not stated)	-1	7	6	109	92	1
COc1ccc(OCCCSc2ncccn2)cc1	7	-46	63	99	142*	2
CC12COC3(C(=O)Nc4ccc5ccccc5c4)CC1CCC32C (configuration not stated)	-29	-52	49	129	144*	1
CC(=O)Nc1cccc(-c2cn3ccc(C)cc3n2)c1	25	-33	98	80	129*	4.2*
CCCn1c(SCc2nc3ccccc3s2)n[nH]c1=O	-18	-36	119	124	134*	2.1
COc1ccc(-c2nn(-c3ccccc3)cc2/C=N/NC(=O)c2cccc(S(=O)(=O)Nc3ccccc3Cl)c2)cc1	-2	-3	45	101	103	1.2
CC(C)c1ccc(CCNC(=O)c2ccc([N+](=O)[O-])cc2)cc1	5	2	11	101	98	0.97
CCOC(=O)C(=O)Nc1ccccc1C(=O)NCc1ccccc1	6	-18	-3	99	114	0.88
COc1cc(/C=N/Nc2cccc3cccnc23)cc(OC)c1O	3	-14	36	99	112	2.5
CN(C)c1cccc(C(=O)OCC(=O)N2CCc3ccccc3C2)c1	-8	-8	32	108	106	1.1
COc1ccc(CNC(=O)CCSCc2cccc(Cl)c2)c(OC)c1	-5	-7	4	105	107	1.3
O=C(CSC1=NCCN1)Nc1cccc(C(F)(F)F)c1	-8	-44	-2	106	142*	1.2
COc1cc(/C=C(/C(=O)c2cccs2)c2nc3ccccc3[nH]2)cc(OC)c1O	-35	9	20	130	92	10*
O=C(Nc1nccs1)c1ccc(-c2ccc(Cl)cc2)o1	16	-41	133	90	138*	6.1*
CC(=O)c1cnc2ncnn2c1C	8	-5	12	96	105	1.2
CCCNC(=O)C1CNc2ccccc2O1 (configuration not stated)	-34	-7	-8	134*	106	1.1
CCS/C(N)=N/N=C/c1cc(C)ccc1O	2	-35	160*	103	132*	13*
CCOc1ccc(OCc2cccc(C(=O)N/N=C/c3cccnc3)c2)cc1	96*	62*	20	19	45	1.9
CC(C)(C)c1ccc(C(=O)Nc2cccc([N+](=O)[O-])c2)cc1	-4	-34	137*	102	135*	7.6*
O=c1cc(CN2CCCc3ccccc32)nc2sccn12	-31	0	11	124	100	1.1
O=C(CCCCl)Oc1ccc2cc(-c3ccc4ccccc4n3)c(=O)oc2c1	-7	-17	36	109	115	1.2
Cc1cc(NC(=NC2CC2)c2ccccc2F)n(-c2ccccc2)n1	3	-1	11	105	99	1.4
NC(=O)C1CCN(C(=O)Nc2ccccc2)CC1	1	-2	11	102	107	0.92
COc1cc(/C=N/N=C(N)N)ccc1OCc1ccc(Cl)cc1	39	0	180*	72	98	1.2
COc1ccc(NC(=O)c2ccccc2C)c(OC)c1	15	3	0	90	97	1.2
SMILES	STAT3 inh	STAT1 blocker	APP 5'UTR act	STAT3 activator	STAT1 activator	NF-kB neuron act
COc1ccc(/C(O)=C2/C(=O)C(=O)N(CCN3CCOCC3)C2c2ccccn2)cc1 (configuration not stated)	7	-47	-16	98	143*	1.3
O=C(/C=C/c1ccccc1F)c1cccc([N+](=O)[O-])c1	-15	-6	22	114	105	1.2
Cc1cc(C(=O)COC(=O)c2cccnc2Cl)c(C)n1CC1CCCO1 (configuration not stated)	88*	80*	132	25	24	0.44
Cc1ccc(-c2nc3ccccc3o2)cc1NC(=S)NC(=O)c1cccs1	4	-20	61	105	118	2.1
N#Cc1c(Cl)nsc1NC(=O)c1ccccc1	56*	55*	-2	56	49	0.56
Cc1csc(Nc2cccc3ccccc23)n1	16	-4	22	88	104	1.4
Cc1ccc(COn2c(-c3ccc(Cl)cc3)nc3ccc([N+](=O)[O-])cc32)cc1	2	-38	x	104	135*	5.3*
CC(c1ccco1)N(C(=O)COc1ccc(Cl)cc1Cl)c1ccccn1 (configuration not stated)	23	-24	197*	85	122	4*
Cc1ccc(NC(=O)c2ccc3ccccc3n2)nc1	-52	-51	155*	153*	147*	6.2*
CCCN(CC(=O)Nc1ccc(Cl)cc1Cl)Cc1cc(=O)n2ccsc2n1	4	10	13	99	91	0.75
CC(N=C1NS(=O)(=O)c2ccccc21)C(=O)NCc1ccc2c(c1)OCO2 (configuration not stated)	2	-3	9	101	103	1.3
COc1ccc(-n2cc(-c3ccccc3)c3c(N4CC(C)OC(C)C4)ncnc32)cc1 (configuration not stated)	11	9	12	92	91	0.41
COc1ccc(NC(=S)Nc2ccc3snnc3c2)cc1	11	-12	41	93	109	1.4
CCCCOc1ccc(-c2cnc3ccccc3n2)cc1	42	-55	x	64	149*	3.6*
Clc1ccc(-c2nnc(Sc3nc4ccccc4o3)c3ccccc23)cc1	10	-4	11	97	103	4.2*
CCc1ccc(-c2ccc(SCc3ccccn3)nn2)cc1	14	-46	45	93	140*	2
C=CCn1c(SCc2c(C)noc2C)nc2ccccc2c1=O	1	-3	-95	103	102	3.4*
Cc1ccc(NC(=O)C(Nc2cccc(C)c2)c2ccccc2)cc1 (configuration not stated)	4	-3	15	95	103	1.1
CCN1CCN(c2ncnc3c2cnn3-c2ccccc2)CC1	14	-19	34	96	117	1.8
COc1ccc(Nc2oc(-c3ccccc3)nc2C#N)cc1	6	-39	39	99	132*	1.8
NNc1nc(-c2ccccc2)nc2sc3c(c12)CCCC3	-40	-44	171*	139*	140*	1.7
O=C(CC(C(=O)O)c1c[nH]c2ccccc12)c1ccccc1 (configuration not stated)	-34	-4	-3	136*	103	1.1
Cc1ccc(C(=O)N[C@H](C(=O)OCC(=O)c2ccc[nH]2)C(C)C)cc1	-1	-2	6	105	102	0.83
CCc1ccc(NC(=O)c2ccccc2SC)cc1	7	-33	47	101	129*	1.2
